Laboratory results taken from ChEMBL document CHEMBL3085764, “Azole-carbodithioate hybrids as vaginal anti-Candida contraceptive agents: design, synthesis and docking studies” (Eur J Med Chem, 2013).
≈ marks a conversion by molar mass, not a printed value.

How the values were obtained:
Sporothrix schenckii = test: Antifungal activity against Sporothrix schenckii after 48 hrs by broth microdilution technique; type: functional, organism-based
In short: (§1)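 MIC by broth microdilution following NCCLS guidelines, in RPMI 1640 buffered with MOPS. Starting inoculum 1-5 × 10^3 CFU/mL. Plates incubated at 35 °C. MIC and IC50 read spectrophotometrically at 492 nm after 48 h.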

Candida albicans [1] = test: Antifungal activity against Candida albicans clinical isolate CDRI after 48 hrs by broth microdilution technique; type: functional, organism-based; in short: as §1
Candida albicans [2] = test: Antifungal activity against Candida albicans MTCC 183 after 48 hrs by broth microdilution technique; type: functional, organism-based; conditions: MTCC 183, 48 h; in short: as §1
Escherichia coli = test: Antibacterial activity against Escherichia coli ATCC 9637 after 48 hrs by broth microdilution technique; type: functional; conditions: ATCC 9637, 48 h
In short: (§2)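 Broth microdilution following NCCLS guidelines in Mueller Hinton broth. Inoculum held at 1-5 × 10^3 cfu/mL. Plates incubated at 35 °C in a moist, dark chamber for 48 h. MIC and IC50 read spectrophotometrically at 492 nm.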

Candida albicans [3] = test: Antifungal activity against Candida albicans clinical isolate after 48 hrs by broth microdilution technique; type: functional, organism-based; in short: as §1
[4] = Spermicidal activity in human semen assessed as sperm immobilization at 0.1 % w/v up to 30 seconds by phase contrast microscopy; type: functional
Klebsiella pneumoniae = test: Antibacterial activity against Klebsiella pneumoniae after 48 hrs by broth microdilution technique; type: functional; in short: as §2
Staphylococcus aureus = test: Antibacterial activity against Staphylococcus aureus ATCC 25923 after 48 hrs by broth microdilution technique; type: functional; conditions: ATCC 25923, 48 h; in short: as §2
Candida albicans [5] = test: Antifungal activity against Candida albicans after 48 hrs by broth microdilution technique; type: functional, organism-based; in short: as §1
Candida albicans [6] = test: Antifungal activity against Candida albicans ATCC 10231 after 48 hrs by broth microdilution technique; type: functional, organism-based; conditions: ATCC 10231, 48 h; in short: as §1
[7] = test system: Trichophyton mentagrophytes; test: Antifungal activity against Trichophyton mentagrophytes after 48 hrs by broth microdilution technique; type: functional, organism-based; in short: as §1
Cryptococcus neoformans = test: Antifungal activity against Cryptococcus neoformans after 48 hrs by broth microdilution technique; type: functional, organism-based; in short: as §1
Candida parapsilosis = test: Antifungal activity against Candida parapsilosis ATCC 22019 after 48 hrs by broth microdilution technique; type: functional, organism-based; conditions: Lodderomyces parapsilosis, ATCC 22019, 48 h; in short: as §1
Pseudomonas aeruginosa = test: Antibacterial activity against Pseudomonas aeruginosa ATCC BAA-427 after 48 hrs by broth microdilution technique; type: functional; conditions: ATCC BAA-427, 48 h; in short: as §2
Aspergillus fumigatus = test: Antifungal activity against Aspergillus fumigatus after 48 hrs by broth microdilution technique; type: functional, organism-based; in short: as §1
Trichomonas vaginalis = test: Trichomonacidal activity against Trichomonas vaginalis after 48 hrs by trypan blue exclusion assay; type: functional; conditions: read-out: MEC
In short: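 T. vaginalis in log phase, grown in TYM with 10% FCS, vitamin mixture and penicillin/streptomycin at 37 °C. DMSO stocks ([…]) serially diluted in TYM down to 0.1 µg/mL; DMSO/TYM vehicle controls. 5 × 10^4 trophozoites added and incubated anaerobically at 37 °C. Viability checked by trypan blue from 3 to 48 h. MIC = lowest concentration killing all cells by 48 h. Three repeats.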

[8] = Spermicidal activity in human semen assessed as sperm immobilization at 1.0 % w/v up to 30 seconds by phase contrast microscopy; type: functional

Compound | IC50 (Sporothrix schenckii) | IC50 (Candida albicans [1]) | IC50 (Candida albicans [2]) | MIC (Escherichia coli) | IC50 (Candida albicans [3]) | Activity [4] | MIC (Klebsiella pneumoniae) | MIC (Staphylococcus aureus) | IC50 (Candida albicans [5]) | IC50 (Candida albicans [6]) | IC50 [7] | IC50 (Cryptococcus neoformans) | IC50 (Candida parapsilosis) | MIC (Pseudomonas aeruginosa) | IC50 (Aspergillus fumigatus) | minimal effective concentration (Trichomonas vaginalis) | Activity [8]
CCCCCCCCCCCCCCCCSC(=S)n1ccnc1C | > 50 mg/L | > 50 mg/L | > 50 mg/L | ≥ 50 mg/L | > 50 mg/L | 0% | ≥ 50 mg/L | ≥ 50 mg/L | > 50 mg/L | > 50 mg/L | 7.07 mg/L (≈ 18.5 µM) | > 50 mg/L | > 50 mg/L | ≥ 50 mg/L | > 50 mg/L | > 200 µg/mL | 95%
Cc1ncc([N+](=O)[O-])n1CCO [METRONIDAZOLE] | – | – | – | – | – | 0% | – | – | – | – | – | – | – | – | – | 2 µg/mL | 0%
CCCCCCCCSC(=S)n1ccnc1 | – | 31.4 mg/L (≈ 122 µM) | 4.61 mg/L (≈ 18 µM) | ≥ 50 mg/L | 1.06 mg/L (≈ 4.13 µM) | 80% | ≥ 50 mg/L | ≥ 50 mg/L | 5.72 mg/L (≈ 22.3 µM) | 7.68 mg/L (≈ 29.9 µM) | 1.48 mg/L (≈ 5.77 µM) | > 50 mg/L | > 50 mg/L | ≥ 50 mg/L | 6.21 mg/L (≈ 24.2 µM) | > 200 µg/mL | 100%
C=CCSC(=S)n1ccnc1 | 4.96 mg/L (≈ 26.9 µM) | 3.94 mg/L (≈ 21.4 µM) | 6.79 mg/L (≈ 36.8 µM) | ≥ 50 mg/L | 1.8 mg/L (≈ 9.77 µM) | 0% | ≥ 50 mg/L | ≥ 50 mg/L | > 50 mg/L | 7.26 mg/L (≈ 39.4 µM) | 4.43 mg/L (≈ 24 µM) | 5.75 mg/L (≈ 31.2 µM) | 2.09 mg/L (≈ 11.3 µM) | ≥ 50 mg/L | > 50 mg/L | > 200 µg/mL | 100%
CCCCCCCCCCCCCCCCSC(=S)n1ccnc1 | > 50 mg/L | > 50 mg/L | > 50 mg/L | ≥ 50 mg/L | > 50 mg/L | 0% | ≥ 50 mg/L | ≥ 50 mg/L | > 50 mg/L | > 50 mg/L | 18.4 mg/L (≈ 50 µM) | > 50 mg/L | > 50 mg/L | ≥ 50 mg/L | > 50 mg/L | > 200 µg/mL | 100%
CCCCSC(=S)n1cnc2ccccc21 | > 50 mg/L | 37.4 mg/L (≈ 149 µM) | 21.8 mg/L (≈ 87.1 µM) | ≥ 50 mg/L | > 50 mg/L | 0% | ≥ 50 mg/L | ≥ 50 mg/L | 6.39 mg/L (≈ 25.5 µM) | > 50 mg/L | 1.4 mg/L (≈ 5.59 µM) | > 50 mg/L | > 50 mg/L | ≥ 50 mg/L | > 50 mg/L | > 200 µg/mL | 100%
N#CCCCSC(=S)n1cnc2ccccc21 | – | 3.86 mg/L (≈ 14.8 µM) | > 50 mg/L | ≥ 50 mg/L | > 50 mg/L | 0% | ≥ 50 mg/L | ≥ 50 mg/L | > 50 mg/L | > 50 mg/L | – | > 50 mg/L | > 50 mg/L | ≥ 50 mg/L | > 50 mg/L | > 200 µg/mL | 100%
OC(Cn1cncn1)(Cn1cncn1)c1ccc(F)cc1F [FLUCONAZOLE] | 0.08 mg/L (≈ 0.261 µM) | – | 0.21 mg/L (≈ 0.686 µM) | – | – | – | – | – | – | – | 0.06 mg/L (≈ 0.196 µM) | – | 0.46 mg/L (≈ 1.5 µM) | – | 0.38 mg/L (≈ 1.24 µM) | – | –
C=CCSC(=S)n1cnc2ccccc21 | – | 39.3 mg/L (≈ 168 µM) | 40.1 mg/L (≈ 171 µM) | ≥ 50 mg/L | > 50 mg/L | 0% | ≥ 50 mg/L | ≥ 50 mg/L | > 50 mg/L | > 50 mg/L | > 50 mg/L | > 50 mg/L | > 50 mg/L | ≥ 50 mg/L | > 50 mg/L | > 200 µg/mL | 100%
N#CCCCSC(=S)n1ccnc1 | > 50 mg/L | 43.5 mg/L (≈ 206 µM) | > 50 mg/L | ≥ 50 mg/L | 10.8 mg/L (≈ 51 µM) | 92% | ≥ 50 mg/L | ≥ 50 mg/L | > 50 mg/L | > 50 mg/L | – | > 50 mg/L | 5.27 mg/L (≈ 24.9 µM) | ≥ 50 mg/L | > 50 mg/L | > 200 µg/mL | 100%
